From ChEMBL document CHEMBL1153456, “Synthesis and opioid receptor activity of indolopropellanes” (Bioorg Med Chem Lett, 2009)
pEC50, pKi: −log10 of the molar value.

Legend:
[1] = target: T1, Delta-type opioid receptor (Homo sapiens, UniProt P41143); experiment: Displacement of [3H]naltrindole from human delta opioid receptor expressed in CHO cells; format: cell-based
Summary of the method: (§1)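 Binding was run on CHO membranes at 0.5 mg protein per sample, incubated at 25 °C in 50 mM Tris–HCl pH 7.5 with the receptor-specific radioligand and 12 compound concentrations. Naloxone defined nonspecific binding. Values are means ± SEM from three experiments, each run in triplicate.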

[2] = target: T2, Kappa-type opioid receptor (Homo sapiens, UniProt P41145); experiment: Displacement of [3H]U50488 from human kappa opioid receptor expressed in CHO cells; format: cell-based; summary of the method: as §1
Mu-type opioid receptor [3] = target: T3, Mu-type opioid receptor (Homo sapiens, UniProt P35372); experiment: Displacement of [3H]DAMGO from human mu opioid receptor expressed in CHO cells; format: cell-based; summary of the method: as §1
[4] = target: Delta-type opioid receptor (Rattus norvegicus, UniProt P33533); experiment: Displacement of [3H]p-Cl-DPDPE from rat delta opioid receptor expressed in rat C6 cells
[5] = target: T2, Kappa-type opioid receptor; experiment: Agonist activity at human kappa opioid receptor expressed in CHO cells assessed as stimulation of [35S]GTPgammaS binding by scintillation counting; format: functional, cell-based
Summary of the method: (§2)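 CHO cell membranes expressing the opioid receptor were incubated with varying concentrations of compound in the presence of 0.8 nM [35S]GTPγS. EC50 and Emax were derived from the concentration–response data. Values are means from three experiments, each run in triplicate.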

[6] = target: T1, Delta-type opioid receptor; experiment: Agonist activity at human delta opioid receptor expressed in CHO cells assessed as stimulation of [35S]GTPgammaS binding by scintillation counting; format: functional, cell-based; summary of the method: as §2
Mu-type opioid receptor [7] = target: T3, Mu-type opioid receptor; experiment: Agonist activity at human mu opioid receptor expressed in CHO cells assessed as stimulation of [35S]GTPgammaS binding by scintillation counting; format: functional, cell-based; summary of the method: as §2

T1 sequence (P41143 whole entry): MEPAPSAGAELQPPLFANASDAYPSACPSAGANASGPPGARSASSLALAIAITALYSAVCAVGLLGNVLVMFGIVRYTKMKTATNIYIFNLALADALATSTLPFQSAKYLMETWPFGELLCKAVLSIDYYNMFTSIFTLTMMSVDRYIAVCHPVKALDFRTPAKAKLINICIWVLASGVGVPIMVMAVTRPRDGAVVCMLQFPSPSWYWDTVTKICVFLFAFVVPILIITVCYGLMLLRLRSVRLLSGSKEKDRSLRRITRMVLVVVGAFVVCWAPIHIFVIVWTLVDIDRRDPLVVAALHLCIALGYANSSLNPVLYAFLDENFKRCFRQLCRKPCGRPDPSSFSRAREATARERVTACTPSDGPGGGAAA
T3 sequence (P35372 whole entry): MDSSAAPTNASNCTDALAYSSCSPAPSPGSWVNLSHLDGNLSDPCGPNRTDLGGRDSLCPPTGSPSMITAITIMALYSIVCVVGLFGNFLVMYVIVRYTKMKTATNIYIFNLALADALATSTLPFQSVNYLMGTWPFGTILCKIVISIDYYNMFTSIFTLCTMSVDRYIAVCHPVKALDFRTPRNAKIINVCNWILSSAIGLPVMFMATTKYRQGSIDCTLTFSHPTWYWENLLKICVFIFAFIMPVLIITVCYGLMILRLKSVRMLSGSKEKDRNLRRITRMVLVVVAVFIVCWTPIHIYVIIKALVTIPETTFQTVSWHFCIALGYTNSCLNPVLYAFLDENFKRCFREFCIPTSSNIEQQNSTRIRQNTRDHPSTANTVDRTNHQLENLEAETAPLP
T2 sequence (P41145 whole entry): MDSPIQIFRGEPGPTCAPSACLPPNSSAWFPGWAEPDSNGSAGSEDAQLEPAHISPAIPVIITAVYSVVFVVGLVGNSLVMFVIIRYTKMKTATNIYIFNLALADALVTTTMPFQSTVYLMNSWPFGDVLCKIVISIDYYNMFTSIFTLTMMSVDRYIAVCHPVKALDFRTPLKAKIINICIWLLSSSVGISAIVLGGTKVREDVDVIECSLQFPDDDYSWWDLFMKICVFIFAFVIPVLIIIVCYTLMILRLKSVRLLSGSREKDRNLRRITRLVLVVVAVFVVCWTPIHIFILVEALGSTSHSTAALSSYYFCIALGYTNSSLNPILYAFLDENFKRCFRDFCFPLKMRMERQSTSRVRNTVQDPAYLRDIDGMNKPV
Chain of Delta-type opioid receptor (Rattus norvegicus, UniProt P33533) (P33533 whole entry): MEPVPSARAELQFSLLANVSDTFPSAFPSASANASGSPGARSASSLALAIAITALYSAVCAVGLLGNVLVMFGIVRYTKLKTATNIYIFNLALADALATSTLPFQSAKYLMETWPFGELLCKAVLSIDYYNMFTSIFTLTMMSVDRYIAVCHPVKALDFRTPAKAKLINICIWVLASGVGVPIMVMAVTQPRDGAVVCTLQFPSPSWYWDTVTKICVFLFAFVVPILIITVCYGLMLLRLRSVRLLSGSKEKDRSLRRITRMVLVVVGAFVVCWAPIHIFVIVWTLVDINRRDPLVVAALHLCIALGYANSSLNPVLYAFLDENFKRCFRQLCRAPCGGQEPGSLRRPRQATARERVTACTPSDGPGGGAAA

SMILES | pKi [1] | pKi [2] | pKi (Mu-type opioid receptor [3]) | pKi [4] | pEC50 [5] | Emax [5] [%] | pEC50 [6] | Emax [6] [%] | pEC50 (Mu-type opioid receptor [7]) | Emax (Mu-type opioid receptor [7]) [%]
CN1CC[C@]23Cc4[nH]c5ccccc5c4C[C@]2(Cc2ccc(O)cc23)C1 | 5.95 | 5.92 | 6.98 | – | – | – | – | – | – | –
COc1ccc2c(c1O)[C@]13CCN(C)[C@H](C2)[C@]1(O)Cc1c([nH]c2ccccc12)C3 | 7.66 | 5.50 | 5.73 | – | – | – | – | – | – | –
Oc1ccc2c3c1O[C@H]1c4[nH]c5ccccc5c4C[C@@]4(O)[C@@H](C2)N(CC2CC2)CC[C@]314 [NALTRINDOLE] | – | – | – | 9.70 | – | – | – | – | – | –
Cn1c2c(c3ccccc31)C[C@@]13Cc4ccc(O)cc4[C@@]1(CCN(CC1CC1)C3)C2 | 5.75 | 5.82 | 6.33 | – | – | – | – | – | – | –
COc1c(O)ccc2c1[C@]13CCN(C)[C@H](C2)[C@]1(O)Cc1c([nH]c2ccccc12)C3 | 8.35 | – | 6.32 | – | – | – | – | – | – | –
CN1CC[C@]23Cc4c(c5ccccc5n4C)C[C@]2(Cc2ccc(O)cc23)C1 | 6.57 | 5.95 | 7.40 | – | 7.21 | 76.2 | 7.19 | 77.3 | 6.76 | 95.7
COc1ccc2c(c1)[C@]13CCN(C)C[C@@]1(C2)Cc1c([nH]c2ccccc12)C3 | 6.12 | 5.29 | 5.74 | – | – | – | – | – | – | –
COc1ccc2c(c1)[C@]13CCN(C)C[C@@]1(C2)Cc1c(n(C)c2ccccc12)C3 | < 5.00 | 5.42 | 6.15 | – | – | – | – | – | – | –
Oc1ccc2c(c1)[C@]13CCN(CC4CC4)C[C@@]1(C2)Cc1c([nH]c2ccccc12)C3 | 5.59 | 6.15 | 6.28 | – | 7.17 | 79.9 | 8.00 | 91.4 | 7.48 | 88.6
COc1ccc2c(c1)[C@]13CCN(CC4CC4)C[C@@]1(C2)Cc1c([nH]c2ccccc12)C3 | 5.18 | 5.59 | 5.85 | – | – | – | – | – | – | –
